Results reported in ChEMBL document CHEMBL1150617, “New and biologically active imidazole alkaloids from two sponges of the genus Leucetta” (2002).
Converted amounts (≈) assume the structure as drawn. The source made the active and inactive calls. The rule behind the calls is not given here.

Tests used:
[1] = system: Escherichia coli; test: Antibacterial activity against Escherichia coli at 50 ug; type: functional, organism-based
Summary of the method: (§1)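 Agar diffusion assay against bacteria (Bacillus megaterium, Escherichia coli), fungi (Microbotryum violaceum, Eurotium repens, Mycotypha microsporum) and the green microalga Chlorella fusca.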

[2] = system: Priestia megaterium; test: Antibacterial activity against Bacillus megaterium at 50 ug; type: functional, organism-based; summary of the method: as §1
[3] = system: Microbotryum violaceum; test: Antifungal activity against Microbotryum violaceum at 50 ug; type: functional, organism-based; summary of the method: as §1
[4] = system: [Chlorella] fusca; test: Antialgal activity against 'Chlorella' fusca at 50 ug; type: functional, organism-based; conditions: Scenedesmus fuscus; summary of the method: as §1
[5] = system: Aspergillus pseudoglaucus; test: Antifungal activity against Eurotium repens at 50 ug; type: functional, organism-based; summary of the method: as §1
[6] = system: Mycotypha microspora; test: Antifungal activity against Mycotypha microspora at 50 ug; type: functional, organism-based; summary of the method: as §1
[7] = system: HepG2; test: Cytotoxicity against human HepG2 cells; type: functional
Summary of the method: (§2)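 Cytotoxicity run to NCI standards on the human tumour lines HM02 (stomach carcinoma), HepG2 (liver carcinoma) and Huh7 (liver carcinoma with mutated p53).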

[8] = system: Huh-7; test: Cytotoxicity against human HuH7 cells; type: functional; summary of the method: as §2
[9] = Cytotoxicity against human HM02 cells; type: functional; summary of the method: as §2

Row | SMILES | Activity [1] | Activity [2] | Activity [3] | Activity [4] | Activity [5] | Activity [6] | GI50 [7] | GI50 [8] | GI50 [9]
1 | COc1ccc(Cc2[nH]c(=N)n(C)c2Cc2cc(O)c(OC)c(O)c2)cc1 | inactive | inactive | inactive | inactive | inactive | inactive | – | – | –
2 | COc1ccc(Cc2[nH]c(=N)n(C)c2Cc2ccc(O)cc2)cc1 | inactive | inactive | inactive | inactive | inactive | inactive | – | – | –
3 | COc1ccc(Cc2cn(Cc3ccc(O)cc3)c(=N)n2C)cc1 | inactive | inactive | inactive | inactive | inactive | inactive | – | – | –
4 | COc1ccc(Cn2cc(Cc3ccc(OC)c(OC)c3)nc2/N=C2/NC(=O)N(C)C2=O)cc1 [ISONAAMIDINE E] | inactive | inactive | inactive | inactive | inactive | inactive | 7 µg/mL (≈ 15.1 µM) | 1.3 µg/mL (≈ 2.8 µM) | 7 µg/mL (≈ 15.1 µM)
5 | COc1ccc(Cn2cc(Cc3ccc(OC)c(OC)c3)nc2N)cc1 [ISONAAMINE C] | inactive | inactive | inactive | inactive | inactive | inactive | 2.2 µg/mL (≈ 6.22 µM) | 2.1 µg/mL (≈ 5.94 µM) | 5.3 µg/mL (≈ 15 µM)
